Activity calls are given as the source filed them. No cut-off for these calls is given here.
tested on: HeLa; test: Cell cycle arrest in non-estrogen-sensitive human HeLa cells assessed as increase of accumulation at G2/M phase at 6 to 50 uM after 24 hrs using propidium iodide staining by flow cytometry; type: functional, cell-based; conditions: not given

Row | SMILES | Activity
1 | CCn1ccc2c3c(Cn4cncn4)cc(-c4ccccc4)nc3ccc21 | Active

tested on: HeLa; test: Cell cycle arrest in non-estrogen-sensitive human HeLa cells at 6 to 50 uM after 24 hrs using propidium iodide staining by flow cytometry; type: functional, cell-based; conditions: not given

Row | SMILES | Activity
2 | c1ccc(-c2cc(Cn3ccnc3)c3ccc4[nH]ccc4c3n2)cc1 | inactive

target: T1, Steroid 17-alpha-hydroxylase/17,20 lyase (Homo sapiens, UniProt P05093); test: Inhibition of human CYP17 expressed in Escherichia coli using progesterone as substrate NADPH as cofactor; conditions: not given
T1 sequence (P05093 whole entry): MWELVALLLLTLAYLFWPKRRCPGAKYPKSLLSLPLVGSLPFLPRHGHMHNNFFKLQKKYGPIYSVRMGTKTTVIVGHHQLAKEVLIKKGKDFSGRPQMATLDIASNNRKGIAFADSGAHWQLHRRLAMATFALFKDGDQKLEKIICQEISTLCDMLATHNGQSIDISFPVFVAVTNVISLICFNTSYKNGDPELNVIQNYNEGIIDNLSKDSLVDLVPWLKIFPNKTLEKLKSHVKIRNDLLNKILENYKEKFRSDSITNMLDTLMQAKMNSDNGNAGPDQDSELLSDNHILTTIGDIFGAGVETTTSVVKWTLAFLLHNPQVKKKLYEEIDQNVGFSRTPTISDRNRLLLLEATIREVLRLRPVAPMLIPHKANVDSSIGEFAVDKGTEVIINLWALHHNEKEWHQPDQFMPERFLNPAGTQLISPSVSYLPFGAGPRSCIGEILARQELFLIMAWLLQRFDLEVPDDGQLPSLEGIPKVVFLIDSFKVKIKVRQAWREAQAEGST
Summary of the method: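 Cell-free assay using the 50000g sediment of E. coli coexpressing human CYP17 and cytochrome P450 reductase, with progesterone substrate and NADPH cofactor. IC50 given as mean ± SEM of three independent experiments run in duplicate.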

Row | SMILES | IC50 [µM]
3 | CCn1ccc2c3c(Cn4cncn4)cc(-c4ccccc4)nc3ccc21 | > 5
4 | COc1ccc(-c2cc(Cn3cncn3)c3ccc4[nH]ccc4c3n2)cc1 | > 5
5 | c1ccc(-c2cc(Cn3ccnc3)c3ccc4[nH]ccc4c3n2)cc1 | 0.919

tested on: MCF7; test: Cell cycle arrest in estrogen-sensitive human MCF7 cells assessed as decrease of accumulation at S phase at 6 to 50 uM after 24 hrs using propidium iodide staining by flow cytometry; type: functional, cell-based; conditions: not given

Row | SMILES | Activity
6 | c1ccc(-c2cc(Cn3ccnc3)c3ccc4[nH]ccc4c3n2)cc1 | Active

tested on: HeLa; test: Cell cycle arrest in non-estrogen-sensitive human HeLa cells assessed as decrease of accumulation at G1 and S phase at 6 to 50 uM after 24 hrs using propidium iodide staining by flow cytometry; type: functional, cell-based; conditions: not given

Row | SMILES | Activity
7 | CCn1ccc2c3c(Cn4cncn4)cc(-c4ccccc4)nc3ccc21 | Active

tested on: MCF7; test: Cell cycle arrest in estrogen-sensitive human MCF7 cells assessed as increase of accumulation at G2/M phase at 6 to 50 uM after 24 hrs using propidium iodide staining by flow cytometry; type: functional, cell-based; conditions: not given

Row | SMILES | Activity
8 | CCn1ccc2c3c(Cn4cncn4)cc(-c4ccccc4)nc3ccc21 | Active

tested on: MCF7; test: Growth inhibition of estrogen-sensitive human MCF7 cells after 72 hrs by MTT assay; type: functional; conditions: MCF7, 72 h
Summary of the method: (§1)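 Cells were seeded at 8x10^3 per well and left 18 h at 37 °C, 5% CO2, then exposed 72 h to compound at several concentrations from 10 mM DMSO stocks (final DMSO ≤0.25%). Jurkat, RS4;11 and SEM were grown in RPMI-1640; H295R in DMEM-F12 with 2% FBS plus insulin-transferrin-selenium. Viability read by MTT.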

Row | SMILES | GI50 [µM]
9 | CCn1ccc2c3c(Cn4cncn4)cc(-c4ccccc4)nc3ccc21 | 23
10 | COc1ccc(-c2cc(Cn3cncn3)c3ccc4[nH]ccc4c3n2)cc1 | > 100
11 | c1ccc(-c2cc(Cn3ccnc3)c3ccc4[nH]ccc4c3n2)cc1 | 23.3

tested on: not listed separately; test: Growth inhibition of non-estrogen-sensitive human RS4:11 cells after 72 hrs by MTT assay; type: functional; conditions: RS4-11, 72 h; summary of the method: as §1

Row | SMILES | GI50 [µM]
12 | CCn1ccc2c3c(Cn4cncn4)cc(-c4ccccc4)nc3ccc21 | 2.7
13 | COc1ccc(-c2cc(Cn3cncn3)c3ccc4[nH]ccc4c3n2)cc1 | 43.8
14 | c1ccc(-c2cc(Cn3ccnc3)c3ccc4[nH]ccc4c3n2)cc1 | 29.6

target: T2, Aromatase (Homo sapiens, UniProt P11511); test: Inhibition of CYP19 in human H295R cells using [1beta-3H(N)]-androst-4-ene-3,17-dione at 10 uM after 24 hrs by tritiated water release assay; type: cell-based; conditions: not given
T2 sequence (P11511 whole entry): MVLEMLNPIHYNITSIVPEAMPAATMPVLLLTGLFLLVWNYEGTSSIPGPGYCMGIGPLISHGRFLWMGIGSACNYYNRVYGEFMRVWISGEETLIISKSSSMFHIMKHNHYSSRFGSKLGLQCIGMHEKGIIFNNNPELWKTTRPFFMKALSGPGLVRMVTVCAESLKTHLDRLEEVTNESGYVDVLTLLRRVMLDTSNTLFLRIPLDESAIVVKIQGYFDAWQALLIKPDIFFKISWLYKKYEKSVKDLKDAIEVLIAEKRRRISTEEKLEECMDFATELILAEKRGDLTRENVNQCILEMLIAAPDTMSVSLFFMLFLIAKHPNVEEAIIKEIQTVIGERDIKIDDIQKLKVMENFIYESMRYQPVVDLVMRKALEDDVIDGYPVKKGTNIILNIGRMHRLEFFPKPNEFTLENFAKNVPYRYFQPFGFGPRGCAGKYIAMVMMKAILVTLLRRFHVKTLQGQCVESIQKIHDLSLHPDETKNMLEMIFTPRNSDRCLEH
Summary of the method: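 Cells were then incubated 2 h with 0.5 µM [1β-3H(N)]-androst-4-ene-3,17-dione. Read-out is tritiated water release, expressed as % of untreated cells. Means ± SEM of two independent experiments, each in triplicate.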

Row | SMILES | inhibition (INH)
15 | COc1ccc(-c2cc(Cn3cncn3)c3ccc4[nH]ccc4c3n2)cc1 | Not Active
16 | c1ccc(-c2cc(Cn3ccnc3)c3ccc4[nH]ccc4c3n2)cc1 | Not Active

tested on: IGROV-1; test: Growth inhibition of estrogen-sensitive human IGROV1 cells after 72 hrs by MTT assay; type: functional; conditions: IGROV-1, 72 h; summary of the method: as §1

Row | SMILES | GI50 [µM]
17 | CCn1ccc2c3c(Cn4cncn4)cc(-c4ccccc4)nc3ccc21 | 54.3
18 | COc1ccc(-c2cc(Cn3cncn3)c3ccc4[nH]ccc4c3n2)cc1 | 82
19 | c1ccc(-c2cc(Cn3ccnc3)c3ccc4[nH]ccc4c3n2)cc1 | 23.6

tested on: not listed separately; test: Growth inhibition of non-estrogen-sensitive human SEM cells after 72 hrs by MTT assay; type: functional; conditions: not given; summary of the method: as §1

Row | SMILES | GI50 [µM]
20 | CCn1ccc2c3c(Cn4cncn4)cc(-c4ccccc4)nc3ccc21 | 5.5
21 | COc1ccc(-c2cc(Cn3cncn3)c3ccc4[nH]ccc4c3n2)cc1 | 28.4
22 | c1ccc(-c2cc(Cn3ccnc3)c3ccc4[nH]ccc4c3n2)cc1 | 17

tested on: MCF7; test: Cell cycle arrest in estrogen-sensitive human MCF7 cells assessed as decrease of accumulation at G1 and S phase at 6 to 50 uM after 24 hrs using propidium iodide staining by flow cytometry; type: functional, cell-based; conditions: not given

Row | SMILES | Activity
23 | CCn1ccc2c3c(Cn4cncn4)cc(-c4ccccc4)nc3ccc21 | Active

target: T2, Aromatase; test: Activation of aromatase in human H295R cells using [1beta-3H(N)]-androst-4-ene-3,17-dione as substrate at 0.1 uM after 24 hrs by tritiated water release assay; conditions: not given

Row | SMILES | Activity
24 | COc1ccc(-c2cc(Cn3cncn3)c3ccc4[nH]ccc4c3n2)cc1 | Active
25 | c1ccc(-c2cc(Cn3ccnc3)c3ccc4[nH]ccc4c3n2)cc1 | Active

tested on: MCF7; test: Cell cycle arrest in estrogen-sensitive human MCF7 cells assessed as increase of accumulation at G1 phase after 24 hrs using propidium iodide staining by flow cytometry; type: functional, cell-based; conditions: not given

Row | SMILES | Activity
26 | c1ccc(-c2cc(Cn3ccnc3)c3ccc4[nH]ccc4c3n2)cc1 | Dose-dependent effect

tested on: OVCAR-3; test: Growth inhibition of estrogen-sensitive human OVCAR3 cells after 72 hrs by MTT assay; type: functional; conditions: OVCAR-3, 72 h; summary of the method: as §1

Row | SMILES | GI50 [µM]
27 | CCn1ccc2c3c(Cn4cncn4)cc(-c4ccccc4)nc3ccc21 | 13.6
28 | COc1ccc(-c2cc(Cn3cncn3)c3ccc4[nH]ccc4c3n2)cc1 | 50.6
29 | c1ccc(-c2cc(Cn3ccnc3)c3ccc4[nH]ccc4c3n2)cc1 | 16.9

target: T2, Aromatase; test: Inhibition of aromatase in human H295R cells using [1beta-3H(N)]-androst-4-ene-3,17-dione as substrate assessed as residual activity at 10 uM after 24 hrs by tritiated water release assay; conditions: not given

Row | SMILES | activity at 10 µM [%]
30 | CCn1ccc2c3c(Cn4cncn4)cc(-c4ccccc4)nc3ccc21 | 50.9

tested on: HeLa; test: Growth inhibition of non-estrogen-sensitive human HeLa cells after 72 hrs by MTT assay; type: functional; conditions: not given; summary of the method: as §1

Row | SMILES | GI50 [µM]
31 | CCn1ccc2c3c(Cn4cncn4)cc(-c4ccccc4)nc3ccc21 | 59.8
32 | COc1ccc(-c2cc(Cn3cncn3)c3ccc4[nH]ccc4c3n2)cc1 | > 100
33 | c1ccc(-c2cc(Cn3ccnc3)c3ccc4[nH]ccc4c3n2)cc1 | 21.2

tested on: Jurkat; test: Growth inhibition of non-estrogen-sensitive human Jurkat cells after 72 hrs by MTT assay; type: functional; conditions: not given; summary of the method: as §1

Row | SMILES | GI50 [µM]
34 | CCn1ccc2c3c(Cn4cncn4)cc(-c4ccccc4)nc3ccc21 | 65.8
35 | COc1ccc(-c2cc(Cn3cncn3)c3ccc4[nH]ccc4c3n2)cc1 | 39.5
36 | c1ccc(-c2cc(Cn3ccnc3)c3ccc4[nH]ccc4c3n2)cc1 | 27

target: T3, Cytochrome P450 11B1, mitochondrial (Homo sapiens, UniProt P15538); test: Inhibition of human CYP11B1 using [1,2-3H]-11-deoxycorticosterone as substrate; conditions: not given
T3 sequence (P15538 whole entry): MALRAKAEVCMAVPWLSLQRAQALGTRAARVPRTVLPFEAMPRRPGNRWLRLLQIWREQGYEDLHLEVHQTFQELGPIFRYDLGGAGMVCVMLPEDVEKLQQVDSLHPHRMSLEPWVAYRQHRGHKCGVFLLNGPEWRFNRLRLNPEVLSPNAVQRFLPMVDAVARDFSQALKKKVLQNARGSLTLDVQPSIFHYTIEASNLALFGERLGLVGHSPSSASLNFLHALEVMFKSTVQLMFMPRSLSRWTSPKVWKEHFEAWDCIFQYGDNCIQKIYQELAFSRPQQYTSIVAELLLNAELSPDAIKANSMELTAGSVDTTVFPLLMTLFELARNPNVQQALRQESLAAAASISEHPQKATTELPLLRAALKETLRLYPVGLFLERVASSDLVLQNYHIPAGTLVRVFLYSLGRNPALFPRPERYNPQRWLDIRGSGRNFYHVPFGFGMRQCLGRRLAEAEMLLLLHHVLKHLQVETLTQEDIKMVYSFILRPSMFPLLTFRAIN
Summary of the method: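 Hamster fibroblast V79MZh cells expressing human CYP11B1 were incubated with [1,2-3H]-11-deoxycorticosterone substrate and inhibitor at several concentrations. IC50 given as mean ± SEM of three independent experiments run in duplicate.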

Row | SMILES | IC50 [µM]
37 | CCn1ccc2c3c(Cn4cncn4)cc(-c4ccccc4)nc3ccc21 | 1.48
38 | COc1ccc(-c2cc(Cn3cncn3)c3ccc4[nH]ccc4c3n2)cc1 | > 5
39 | c1ccc(-c2cc(Cn3ccnc3)c3ccc4[nH]ccc4c3n2)cc1 | 0.23

tested on: NCI-H295R; test: Growth inhibition of estrogen-sensitive human NCI-H295R cells after 72 hrs by MTT assay; type: functional; conditions: not given; summary of the method: as §1

Row | SMILES | GI50 [µM]
40 | CCn1ccc2c3c(Cn4cncn4)cc(-c4ccccc4)nc3ccc21 | 75.3
41 | COc1ccc(-c2cc(Cn3cncn3)c3ccc4[nH]ccc4c3n2)cc1 | > 100
42 | c1ccc(-c2cc(Cn3ccnc3)c3ccc4[nH]ccc4c3n2)cc1 | 36.5

tested on: HT-29; test: Growth inhibition of non-estrogen-sensitive human HT-29 cells after 72 hrs by MTT assay; type: functional; conditions: HT-29, 72 h; summary of the method: as §1

Row | SMILES | GI50 [µM]
43 | CCn1ccc2c3c(Cn4cncn4)cc(-c4ccccc4)nc3ccc21 | 29.5
44 | COc1ccc(-c2cc(Cn3cncn3)c3ccc4[nH]ccc4c3n2)cc1 | > 100
45 | c1ccc(-c2cc(Cn3ccnc3)c3ccc4[nH]ccc4c3n2)cc1 | 13.5

target: T2, Aromatase; test: Inhibition of aromatase (unknown origin) using 7-methoxy-4-trifluoromethylcoumarin as substrate after 30 mins by fluorimetric analysis; conditions: not given
Summary of the method: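 Recombinant CYP19 from a high-throughput screening kit, with 7-methoxy-4-trifluoromethylcoumarin as substrate. Enzyme/substrate mix was then added for 30 min at 37 °C before stop reagent. Fluorescence read at λex 410 / λem 530 nm. IC50 given as mean ± SEM of three independent experiments run in duplicate.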

Row | SMILES | IC50 [µM]
46 | CCn1ccc2c3c(Cn4cncn4)cc(-c4ccccc4)nc3ccc21 | 0.0133
47 | COc1ccc(-c2cc(Cn3cncn3)c3ccc4[nH]ccc4c3n2)cc1 | > 10
48 | c1ccc(-c2cc(Cn3ccnc3)c3ccc4[nH]ccc4c3n2)cc1 | 0.0114
